Assay results gathered from unrelated publications.
Protocols differ between the studies behind these lines.
Target: 5-hydroxytryptamine receptor 2A (HTR2A, Homo sapiens, UniProt P28223)
Tested at: 10 µM

Nc1c(C(=O)NCc2ccc(C(=O)NCCCC3CCCCC3)cc2)cnn1-c1ccccc1 — inhibition (ligand displacement): 23.7%
CCN(CC)CCCC[C@H](NC(=O)[C@H](CC(C)C)NC(=O)[C@H](C)NC(=O)[C@H](Cc1ccccc1)NC(=O)c1ccc(C(C)(C)C)cc1)C(=O)N[C@@H](CO)C(=O)OC — inhibition (ligand displacement, radioligand): 39%
Nc1ncc(-c2nc(N3CCOCC3)nc(N3CCOCC3)n2)c(C(F)F)n1 — remaining signal (cell-free assay, radioligand): 98.1%
CSC[C@@]12C[C@@H]1[C@@H](n1cnc3c(NC(C4CC4)C4CC4)nc(I)nc31)[C@H](O)[C@@H]2O — inhibition (ligand displacement, radioligand): 24%
COCc1c(-c2cc3cc(C)cc(OC)c3s2)c2c(N)ncnn2c1CN1CCNC(=O)C1 — inhibition (ligand displacement, radioligand): 23%
COCCN(CCOC)C(=O)[C@@]12C[C@@H]1[C@@H](n1cnc3c(NC(C4CC4)C4CC4)nc(Cl)nc31)[C@H](O)[C@@H]2O — inhibition (ligand displacement, radioligand): 0%
CCc1ccccc1C(=O)Nc1n[nH]c2c(C)c(F)c(C3C(C#N)=C(C)N(C)C(C)=C3C#N)cc12 — inhibition (ligand displacement): 14.8%
COc1cc2c3c(c1OC)-c1cc4c(cc1CC3N(C)CC2)OCO4 (racemic) — inhibition (ligand displacement, radioligand): 89.3%
COCCN(CCOC)C(=O)[C@@]12C[C@@H]1[C@@H](n1cnc3c(N)nc(Cl)nc31)[C@H](O)[C@@H]2O — inhibition (ligand displacement, radioligand): 3%
Clc1ccc2c(C3CCN(CCc4c[nH]c5ccccc45)CC3)c[nH]c2c1 — inhibition (ligand displacement, radioligand): 99%
